# Assay outcomes from PubChem BioAssay.
# PG9 binder = small molecules binding HIV-1 gp120 antibody PG9. inhibition, % at 6.7 µM. TR-FRET gp120-PG9 antibody binding. actives 0.43% (n = 360,000); in the data active = inhibition above about 8.5%
# MT1-MMP act inh = blocks activation of human MT1-MMP | AID 651647 | GFP/RFP ratio change, % at 20 µM | actives 0.061% (n = 360,000) | HT1080 RFP-PRO-GFP cells, GFP/RFP ratio fluorescence, overnight; percent of plate control window, DMSO zero | P50281;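 active = GFP/RFP ratio change of at least 30% with cell ATP level not reduced by more than half and red fluorescence within 50% of control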
#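 Material – HT1080 RFP-PRO-GFP cells · Control set – DMSO wells and RFP-L50D-GFP cells · Incubation – overnight cell settling, then overnight compound exposure, 37 °C, 5% CO2 · Compound dosing – single-point 20 µM compound, 1% DMSO · Read-out – GFP/RFP fluorescence ratio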
# NR2E3 ag-1 = activates human photoreceptor nuclear receptor NR2E3. Q9Y5X4. GST-NR2E3/biotin-RetCOR TR-FRET, 1536-well. inhibition of corepressor binding, % at 4.78 µM. actives 0.12% (n = 320,000). AID 2300;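 active = percent inhibition above the cutoff of mean plus 3 SD of all tested compounds, set per screening campaign, cut at about 20% in these data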;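 also: 0% = DMSO wells and 100% = biotin wells as full block of FRET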
# Target sequence (Q9Y5X4 whole entry, looked up): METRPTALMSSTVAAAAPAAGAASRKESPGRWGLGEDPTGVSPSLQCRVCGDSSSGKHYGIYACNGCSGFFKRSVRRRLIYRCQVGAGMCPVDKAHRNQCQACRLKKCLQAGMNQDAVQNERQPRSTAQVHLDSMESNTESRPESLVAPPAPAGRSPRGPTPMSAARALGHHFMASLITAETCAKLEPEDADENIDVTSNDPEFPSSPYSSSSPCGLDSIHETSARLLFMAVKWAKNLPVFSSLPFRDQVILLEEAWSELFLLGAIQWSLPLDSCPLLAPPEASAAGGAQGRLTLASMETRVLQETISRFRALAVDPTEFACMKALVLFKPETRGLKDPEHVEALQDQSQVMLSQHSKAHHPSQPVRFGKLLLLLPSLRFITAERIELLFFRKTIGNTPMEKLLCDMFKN
#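 system = GST-tagged NR2E3 plus biotinylated RetCOR corepressor | input = 1.35 nM GST-NR2E3 | also added = 7 nM biotin-RetCOR | schedule = 5 h incubation at 4 °C | measured by = TR-FRET with europium anti-GST and streptavidin-D2, 340 nm excitation | read-out = percent loss of FRET ratio relative to control wells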
# NR2E3 ag-2 = human photoreceptor-specific nuclear receptor agonism; CHO-S Gal4-NCOR/VP16-NR2E3 two-hybrid, luciferase; inhibition of corepressor binding, % at 3.98 µM; actives 0.35% (n = 360,000);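 active = inhibition above the mean of all tested compounds plus 3 SD, cut at about 70% in these data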;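 also: 0% = DMSO with NR2E3 transfected cells and 100% = cells lacking NR2E3 construct; higher means lower luciferase signal from less NR2E3 corepressor binding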
# Rev-erbA mod = modulators of human Rev-erb alpha DNA binding; P20393; Rev-erbα–FITC-DNA binding, fluorescence polarization, 90 min; activity, % at 10 µM; actives 0.79% (n = 370,000); AID 1259318;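 active = activity above about 14%, limit read from the data; passing the limit was not always enough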;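 also: 0% = DMSO wells with 35 nM protein and 100% = DMSO wells with 750 nM protein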
# SKN-1 inh = inhibitors of C. elegans SKN-1. C. elegans VP596 Pgst-4::GFP/RFP ratio, acrylamide-induced, 24 h. inhibition, % at 21.8 µM. actives 0.49% (n = 360,000);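 active = interference check ratio from 0.5 to 1.5 plus GFP to RFP signal ratio inhibition reaching or exceeding a fixed threshold, cut at about 30% in these data, passing the limit was not always enough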
# NR2E3 ag confirm = NR2E3 agonism confirmed in two-hybrid assay; shares compounds with NR2E3 ag-2; CHO-S mammalian two-hybrid NR2E3-NCOR, luciferase luminescence; inhibition, % at 3.98 µM; actives 51% (n = 2,300); AID 624378;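 active = average inhibition above a cutoff equal to the mean inhibition of all tested compounds plus one SD, cut at about 70% in these data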;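 also: 0% = DMSO in NR2E3 cells and 100% = DMSO in cells lacking NR2E3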
# GAL4-VP16 luc = GAL4-VP16 reporter inhibition in NR2E3 agonist counterscreen; shares compounds with NR2E3 ag-2; CHO-S GAL4-VP16 luciferase reporter, luminescence; inhibition, % at 3.98 µM; actives 29% (n = 2,300);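 active = mean inhibition above a cutoff equal to the average over all tested compounds plus one standard deviation, cut at about 70% in these data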;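 also: luciferase from a UAS reporter driven by GAL4-VP16 transactivation; 0% = DMSO with VP16-transfected cells and 100% = DMSO with cells lacking VP16; higher means less reporter light so more repression of VP16 activity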
# PG9 binder conf = confirmation of small molecules binding HIV-1 gp120 antibody PG9; shares compounds with PG9 binder; TR-FRET PG9 antibody binding, biochemical; inhibition, % at 6.7 µM; actives 90% (n = 1,500); AID 651571; in the data active = inhibition above about 9%
# PGV04 Ab binding = binds control antibody PGV04 in PG9 binder counter-screen. shares compounds with PG9 binder. TR-FRET PGV04 antibody-gp120 binding, biochemical. inhibition, % at 6.7 µM. actives 95% (n = 1,500); in the data active = inhibition above about 9.5%
# MT1-MMP act val = blocks activation of human MT1-MMP in validation testing. shares compounds with MT1-MMP act inh. HT1080 RFP-PRO-GFP cells, GFP and RFP fluorescence ratio, overnight. inhibition, % at 20 µM. actives 10% (n = 200). AID 652235;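 active = inhibition of at least 50% in the primary cell screen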
# NR1D1 mod conf = Rev-erb alpha (human) modulation, hit confirmation; shares compounds with Rev-erbA mod; Rev-erb alpha FITC-DNA binding, fluorescence polarization, 90 min; activation, % at 25 µM; actives 61% (n = 3,000);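 active = activation at or above a set limit, or at least 3 SD above the negative control mean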;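 also: 0% = 35 nM protein with DMSO and 100% = 750 nM protein high control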
# RORg counter = RORgamma DNA-binding activity, dose-response counter-screen; shares compounds with Rev-erbA mod; AID 1259320; actives 8% (n = 910); purified RORgamma protein-FITC-DNA binding, fluorescence polarization; IC50, µM;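 active = Compounds whose fitted half-maximal concentration for disrupting protein-DNA binding is below 10 micromolar; the record names Rev-erb in its text, so the target is in doubt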
# The depositor's hits bear a star; . = not tested or not shown. An excerpt weighted towards active compounds, which were near 1.9% of everything screened.
SMILES,PG9 binder,MT1-MMP act inh,NR2E3 ag-1,NR2E3 ag-2,Rev-erbA mod,SKN-1 inh,NR2E3 ag confirm,GAL4-VP16 luc,others
CCC(=O)[C@@H](C)[C@@H](O)[C@H](C)C[C@@H](C)C1OC(=O)C[C@@]2(O)CC=C(C)C(O2)C(C)=CCCC[C@H](O[C@H]2C[C@@H](OC(N)=O)[C@H](O)[C@@H](C)O2)C=C[C@H](C)C[C@H]1C (stereo partly drawn),.,-12.6,.,93.4*,.,-5.0,97.6*,84.1*,
CCCCCCn1c(=O)c(C(=O)Nc2cnccn2)c(O)c2ccccc21,-2.2,-16.4,1.1,-16.4,13.6*,-2.7,.,.,NR1D1 mod conf=17.4
CC(C)CC(NC(=O)CCCNC(=O)CCC(=O)OC1O[C@H]2OC3(C)CC[C@H]4[C@H](C)CCC(C1C)C24OO3)C(=O)O (stereo partly drawn),0.2,1.4,-3.1,93.9*,2.5,8.3,91.1*,74.0*,
CC(C)(C)c1cc(C=C(C#N)C#N)cc(C(C)(C)C)c1O,-2.1,4.9,-0.3,92.0*,3.6,41.8*,86.3*,89.5*,
O=c1[nH]c(=S)n(C2CC2)c(O)c1/C=N/Nc1ccccc1,-2.4,61.1*,1.0,-1.6,4.5,-0.6,.,.,MT1-MMP act val=3.9
COc1ccc(-n2c(=S)[nH]c3ccc(C)cc3c2=O)cc1,41.3*,9.4,.,-11.2,52.3*,5.0,.,.,PG9 binder conf=35.3*;PGV04 Ab binding=39.0*;NR1D1 mod conf=18.6*
CN1C2CCC1/C(=C/c1ccccn1)C(=O)/C2=C\c1ccccn1,-1.3,-38.4,3.8,88.2*,-0.9,-12.7,99.5*,25.8,
CN(C)C(=S)SSC(=S)N(C)C,-1.9,8.3,-0.6,94.7*,-6.5,-14.3,11.3,-3.4,
CN(C)CCN=Cc1c(O)n(Cc2ccc3c(c2)OCO3)c(=S)[nH]c1=O,-0.5,-7.3,-2.3,-8.1,3.7,16.0,.,.,
O=C(Cn1cc(C(=O)c2ccccc2F)c2ccccc21)NCc1ccco1,17.3*,-1.0,8.4,-1.1,1.2,3.9,.,.,PG9 binder conf=14.8*;PGV04 Ab binding=36.6*
COC(=O)[C@]12OC[C@]34C([C@@H](O)[C@@H]1O)[C@]1(C)CC(=O)C(O)=C(C)[C@@H]1C[C@H]3OC(=O)[C@H](O)[C@@H]24 (stereo partly drawn),-0.6,-54.2,2.0,63.4,1.5,18.7,14.9,10.8,
N#CCC[C@@H]1CC[C@]2(CCCN(Cc3ccncc3)C2)O1,.,.,.,.,1.0,.,.,.,
CC[C@H](C)[C@@H]1O[C@@]2(C=CC1C)CC1C[C@@H](CC=C(C)C(O[C@H]3CC(OC)C(O[C@H]4CC(OC)C(O)C(C)O4)C(C)O3)C(C)C=CC=C3CO[C@@H]4C(O)C(C)=C[C@@H](C(=O)O1)[C@]34O)O2 (stereo partly drawn),.,.,-0.3,.,.,.,.,.,
Cn1cccc1/C=C1/C(=O)NC(=S)N(Cc2ccc(F)cc2)C1=O,-4.0,38.8*,-2.4,-22.2,-6.8,-1.4,.,.,MT1-MMP act val=34.6
O=c1[nH]c(=S)n(C2CC2)c(O)c1/C=N/Nc1cccc2ccccc12,-5.0,2.4,2.3,-28.1,-2.9,9.9,.,.,
COC(=O)C1=C(c2ccc(OC)c(OC)c2)C[C@@H]2CC[C@H]1N2C(=O)N1CCCC1,-0.6,33.9*,1.0,15.9,-4.5,24.3,.,.,MT1-MMP act val=3.4
CC(C)(C)CC(C)(C)c1ccc(O)cc1,.,.,.,.,9.7,.,.,.,
Cc1c(NS(=O)(=O)c2ccccc2)ccc([N+](=O)[O-])c1Cl,-0.1,4.0,.,84.6*,2.9,12.3,95.6*,84.4*,
COC(=O)Cn1cc(C=C2C(=O)N(C)C(=O)N(C)C2=O)c2ccccc21,24.2*,.,2.5,.,-1.2,.,.,.,PG9 binder conf=38.9*;PGV04 Ab binding=53.1*
CC1C(OC(=O)CCC(=O)NC(C)(C)CO)O[C@H]2OC3(C)CC[C@H]4[C@H](C)CCC1C24OO3 (stereo partly drawn),0.1,-31.8,2.4,97.2*,1.9,12.7,94.9*,74.8*,
O=c1cc(C(F)(F)F)c2cc3c4c(c2o1)CCCN4CCC3,1.9,-193.2,2.1,-19.7,-0.3,-18.6,.,.,
CC(C)(C)C(=O)c1cn(CC(=O)NCc2ccco2)c2ccccc12,-1.0,-2.4,8.9,-95.9,3.5,4.5,.,.,
CCOC(=O)CC[C@@H]1CC[C@]2(CCCN(Cc3ccncc3)C2)O1,.,.,.,.,0.2,.,.,.,
CCCC(C)C1(CC)C(=O)NC(=O)NC1=O (stereo not drawn),.,.,.,.,-8.1,.,.,.,
CCc1ccccc1N1C(=O)/C(=C/c2ccc(N3CCN(C)CC3)o2)C(=O)NC1=S,-5.0,-33.2,-4.8,-17.5,0.0,26.5,.,.,
SMILES,PG9 binder,MT1-MMP act inh,NR2E3 ag-1,NR2E3 ag-2,Rev-erbA mod,SKN-1 inh,NR2E3 ag confirm,GAL4-VP16 luc,others
CCCCOCCCN1C(C)=CC(=C2C(=O)NC(=S)NC2=O)C=C1C,-1.1,0.0,0.3,-24.6,41.4*,6.8,.,.,NR1D1 mod conf=-1.7
CCC1(CC)C(=O)NC(=O)NC1=O,.,.,.,.,-2.1,.,.,.,
S=P(c1ccccc1)(c1ccccc1)c1c[n+](Cc2ccccc2)c2ccccn12,.,.,.,.,7.9,.,.,.,
C=C[C@H]1CN2CC[C@H]1C[C@@H]2[C@H](O)c1ccnc2ccccc12,.,.,.,.,6.5,.,.,.,
CC1(C)CC(=O)CC(C)(C)N1O,-2.9,5.3,.,-33.8,-3.9,8.4,.,.,
CN(Cc1cccc(-c2ccncc2)c1)C(=O)Oc1ccc([N+](=O)[O-])cc1,.,1.0,.,89.6*,.,14.2,80.8*,74.3*,
CCCCn1nnnc1C(CCc1ccccc1)N1CCC2(CC1)C(=O)NCN2c1ccccc1 (stereo not drawn),-0.2,-2.5,.,-19.7,1.2,15.7,.,.,
N#CC1c2ccccc2-n2nncc2CN1Cc1cc(Cl)cc(Cl)c1 (stereo not drawn),1.3,-10.8,.,88.3*,0.6,5.4,78.9*,70.6*,
